Reference: ChEMBL document CHEMBL4680142, “Thiazolidine-2,4-dione-based irreversible allosteric IKK-β kinase inhibitors: Optimization into in vivo active anti-inflammatory agents” (Eur J Med Chem, 2020)
Activity calls are given as the source filed them. The calls are words filed in the database; no cut-off is given here.

Columns and labels:
RAW264.7 [1] = assay: Antiinflammatory activity against mouse RAW264.7 cells assessed as reduction in LPS-induced PGE2 production at 0.1 to 1 uM incubated for 1 hr followed by LPS stimulation and measured after 24 hrs by ELISA; type: functional, cell-based; conditions: dose 0.1-1 µM, time 25.0 hrs
How it was run: (§1)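 RAW 264.7 cells (DMEM, 10% FBS, 37 °C, 5% CO2) plated at 2×10^5 cells/mL and left overnight. Compounds (0.1, 1, 10 µM) or NS-398 given for 1 h, then LPS 10 ng/mL for 24 h. Culture medium assayed by ELISA: competitive colorimetric for PGE2/TNF-α, mouse DuoSet for TNF-α/IL-6. IC50 is the concentration lowering the mediator to 50%.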

Mus musculus [2] = assay: Antiinflammatory activity against LPS-induced sepsis C57BL/6 mouse model assessed as organism survival rate at 5 to 50 mg/kg, po administered 1 hr before LPS stimulation and measured after 16 hrs relative to control; type: functional; conditions: dose 5-50 mg/kg, time 17 hrs
How it was run: (§2)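 Male C57BL/6 mice (6 or 10 weeks), water only for 24 h beforehand. Compound given orally at 5 or 50 mg/kg 1 h before intraperitoneal injection of LPS (Salmonella enterica serotype enteritidis, 25 mg/kg in PBS); controls received PBS. Survival monitored for 36 h.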

RAW264.7 [3] = assay: Antiinflammatory activity against mouse RAW264.7 cells assessed as reduction in LPS-induced TNF-alpha level at 0.1 to 1 uM incubated for 1 hr followed by LPS stimulation and measured after 24 hrs by ELISA; type: functional, cell-based; conditions: dose 0.1-1 µM, time 25.0 hrs; how it was run: as §1
Mus musculus [4] = assay: Antiinflammatory activity against LPS-induced sepsis C57BL/6 mouse model assessed as organism survival rate at 5 to 50 mg/kg, po administered 1 hr before LPS stimulation and measured after 36 hrs relative to control; type: functional; conditions: dose 5-50 mg/kg, time 37 hrs; how it was run: as §2

Row | SMILES | Activity (RAW264.7 [1]) | Survival (Mus musculus [2]) [%] | inhibition (RAW264.7 [3]) | Survival (Mus musculus [4]) [%]
1 | CN1CCN(CCCCCOc2cccc(N3C(=O)S/C(=C\c4ccc(Oc5ccc([N+](=O)[O-])cc5)cc4)C3=O)c2)CC1 | inactive | – | – | –
2 | CN1CCN(CCCOc2ccc(N3C(=O)S/C(=C\c4ccc(Oc5ccc(C#N)cc5)cc4)C3=O)cc2)CC1 | – | 100 | inactive | 80
